{"source": "PubChem BioAssay AID624366", "about": "(Broad Institute, 2012)", "tested_on": "SK-MEL-5 viability, CellTiter-Glo ATP luminescence, 24 h", "test": "ATP-based viability of SK-MEL-5 melanoma cells – cell-based, CellTiter-Glo luminescence, dry powder, set 4, orthogonal assay for MITF inhibitor project, dose response (AID 624366)", "in_short": "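Assay system: parental SK-MEL-5 melanoma cells. Buffer or medium: medium without phenol red. Schedule: 24 h treatment at 37 °C, 5 min RT read. Detection: CellTiter-Glo luminescence measuring cellular ATP. Read-out: viability via ATP level.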", "note": "Where “and” joins values, the source holds several entries; their conditions need not be identical. Equal entries are not always repeated. Calls of active or inactive are those of the source.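 Rule for the calls: active = signal drop with fitted AC50 no more than twice the top valid dose in every repeat run; inconclusive = mixed run calls, flat 30 to 70% drop, or poor fit; inactive = the rest.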"}
{"smiles": "O=C1C=C(NS(=O)(=O)c2ccc(Br)cc2)C(=O)c2ccccc21", "values": [{"measurement": "AC50", "value": 10, "unit": "µM"}]}
{"smiles": "O=C1C(Nc2ccccc2)=C(c2ccccc2)C(=O)c2ccccc21", "values": [{"measurement": "AC50", "value": 27.3, "unit": "µM"}]}
{"smiles": "CN1CCN(C2=C(NC(=O)c3ccc(Br)cc3)C(=O)c3ccccc3C2=O)CC1", "values": [{"measurement": "AC50", "value": 8, "unit": "µM"}]}
{"smiles": "O=C(NC1=C(N2CCOCC2)C(=O)c2ccccc2C1=O)c1ccc(Br)cc1", "values": [{"measurement": "AC50", "value": "> 70 µM (inactive)"}]}
{"smiles": "COC1=C(Nc2ccccc2)C(=O)c2ccccc2C1=O", "values": [{"measurement": "AC50", "value": 3.02, "unit": "µM"}]}
{"smiles": "NC1=C(c2ccc(OC(F)(F)F)cc2)C(=O)c2ccccc2C1=O", "values": [{"measurement": "AC50", "value": "> 70 µM (inactive)"}]}
{"smiles": "COC1=C(NS(=O)(=O)c2cccs2)C(=O)c2ccccc2C1=O", "values": [{"measurement": "AC50", "value": 23.7, "unit": "µM"}]}
{"smiles": "CC1CCN(CC(CS(=O)(=O)c2ccc([N+](=O)[O-])cc2)N2CCC(C)CC2)CC1", "note": "(stereo not given)", "values": [{"measurement": "AC50", "value": "> 70 µM (inactive)"}]}
{"smiles": "C[C@@H](NC1=C(Nc2ccccc2)C(=O)c2ccccc2C1=O)c1ccccc1", "values": [{"measurement": "AC50", "value": "> 70 µM (inactive)"}]}
{"smiles": "O=C1C=C(NS(=O)(=O)c2cccs2)C(=O)c2ccccc21", "values": [{"measurement": "AC50", "value": 9.28, "unit": "µM"}]}
{"smiles": "NC1=C(NS(=O)(=O)c2ccccc2)C(=O)c2ccccc2C1=O", "values": [{"measurement": "AC50", "value": 14, "unit": "µM"}]}
{"smiles": "O=C1C=C(NS(=O)(=O)c2ccccc2)C(=O)c2ccccc21", "values": [{"measurement": "AC50", "value": 5.83, "unit": "µM"}]}
{"smiles": "CCN1CCN(C2=C(NC(=O)c3ccc(Br)cc3)C(=O)c3ccccc3C2=O)CC1", "values": [{"measurement": "AC50", "value": 11, "unit": "µM"}]}
{"smiles": "O=C1C(Nc2ccccc2)=C(N2CCSCC2)C(=O)c2ccccc21", "values": [{"measurement": "AC50", "value": "> 70 µM (inactive)"}]}
{"smiles": "O=C1C(Nc2ccccc2)=C(NS(=O)(=O)c2ccccc2[N+](=O)[O-])C(=O)c2ccccc21", "values": [{"measurement": "AC50", "value": "> 70 µM (inactive)"}]}
{"smiles": "O=C(NC1=C(N2CCCCC2)C(=O)c2ccccc2C1=O)c1ccc(Br)cc1", "values": [{"measurement": "AC50", "value": "> 70 µM (inactive)"}]}
{"smiles": "CCN(CC)CCNC1=C(Nc2ccccc2)C(=O)c2ccccc2C1=O", "values": [{"measurement": "AC50", "value": "> 70 µM (inactive)"}]}
{"smiles": "NC1=C(NS(=O)(=O)c2cccs2)C(=O)c2ccccc2C1=O", "values": [{"measurement": "AC50", "value": 11.3, "unit": "µM"}]}
{"smiles": "NC1=CC(=O)c2ccccc2C1=O", "values": [{"measurement": "AC50", "value": 11, "unit": "µM"}]}
{"smiles": "Cc1nc2ccccc2n1/N=C/c1ccc([N+](=O)[O-])s1", "values": [{"measurement": "AC50", "value": "> 70 µM (inactive)"}]}
{"smiles": "CCN(CC)CCCNC1=C(Nc2ccccc2)C(=O)c2ccccc2C1=O", "values": [{"measurement": "AC50", "value": 24.4, "unit": "µM"}]}
{"smiles": "COC1=C(NS(=O)(=O)c2ccc(Br)cc2)C(=O)c2ccccc2C1=O", "values": [{"measurement": "AC50", "value": 11.3, "unit": "µM"}]}
{"smiles": "C=C1C(=O)OC2C1CC/C(C)=C\\CCC1(C)OC21", "note": "(stereo not given)", "values": [{"measurement": "AC50", "value": "> 70 µM (inactive)"}]}
{"smiles": "O=C1C=C(Nc2ccccc2)C(=O)c2ccccc21", "values": [{"measurement": "AC50", "value": "3.44 µM and 3.95 µM"}]}
{"smiles": "COC1=C(NS(=O)(=O)c2ccccc2)C(=O)c2ccccc2C1=O", "values": [{"measurement": "AC50", "value": 15.8, "unit": "µM"}]}
{"smiles": "NC1=C(NC(=O)c2ccccc2)C(=O)c2ccccc2C1=O", "values": [{"measurement": "AC50", "value": 12.3, "unit": "µM"}]}
{"smiles": "C=CCNC1=C(Cl)C(=O)c2ccccc2C1=O", "values": [{"measurement": "AC50", "value": 15.4, "unit": "µM"}]}
{"smiles": "O=C1C(NS(=O)(=O)c2ccccc2)=C(c2ccccc2)C(=O)c2ccccc21", "values": [{"measurement": "AC50", "value": "> 70 µM (inactive)"}]}
{"smiles": "C=CCNC1=C(N(C)C(C)=O)C(=O)c2ccccc2C1=O", "values": [{"measurement": "AC50", "value": 0.843, "unit": "µM"}]}
{"smiles": "O=C1C(NS(=O)(=O)c2ccc(Br)s2)=C(N2CCOCC2)C(=O)c2ccccc21", "values": [{"measurement": "AC50", "value": 27.6, "unit": "µM"}]}
{"smiles": "O=C(NC1=C(N2CCSCC2)C(=O)c2ccccc2C1=O)c1ccc(Br)cc1", "values": [{"measurement": "AC50", "value": "> 70 µM (inactive)"}]}
{"smiles": "CN1CCN(C2=C(NS(=O)(=O)c3ccc(Br)s3)C(=O)c3ccccc3C2=O)CC1", "values": [{"measurement": "AC50", "value": 23.6, "unit": "µM"}]}
{"smiles": "CC(=O)N(C)C1=C(N2CCCCC2)C(=O)c2ccccc2C1=O", "values": [{"measurement": "AC50", "value": 6.71, "unit": "µM"}]}
{"smiles": "CC(=O)N(C)C1=C(N2CCN(C)CC2)C(=O)c2ccccc2C1=O", "values": [{"measurement": "AC50", "value": 5.48, "unit": "µM"}]}
{"smiles": "NC1=C(NS(=O)(=O)c2ccc(Br)cc2)C(=O)c2ccccc2C1=O", "values": [{"measurement": "AC50", "value": 28.1, "unit": "µM"}]}
{"smiles": "CNC1=CC(=O)c2ccccc2C1=O", "values": [{"measurement": "AC50", "value": "> 70 µM (inactive)"}]}
{"smiles": "CCN1CCN(C2=C(NS(=O)(=O)c3ccc(Br)s3)C(=O)c3ccccc3C2=O)CC1", "values": [{"measurement": "AC50", "value": "> 70 µM (inactive)"}]}
{"smiles": "O=C1C(Nc2ccccc2)=C(N2CCCCC2)C(=O)c2ccccc21", "values": [{"measurement": "AC50", "value": 25.3, "unit": "µM"}]}
{"smiles": "CN1CCN(C2=C(Nc3ccccc3)C(=O)c3ccccc3C2=O)CC1", "values": [{"measurement": "AC50", "value": 34.2, "unit": "µM"}]}
{"smiles": "O=C1C(NS(=O)(=O)c2ccc(Br)s2)=C(N2CCCCC2)C(=O)c2ccccc21", "values": [{"measurement": "AC50", "value": 23.9, "unit": "µM"}]}
